14-3-3 Bad inh – inhibitors of 14-3-3 zeta/Bad binding, primary screen, biochemical, TR-FRET, bovine 14-3-3 zeta. TR-FRET 14-3-3zeta/Dy647-pBad peptide displacement, 1 h. inhibition, % at 21.7 µM. 220,000 tested, 0.71% active. AID 781, 2007;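 active = inhibition above about 70%, limit read from the data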
Target sequence (P63103 whole entry, looked up): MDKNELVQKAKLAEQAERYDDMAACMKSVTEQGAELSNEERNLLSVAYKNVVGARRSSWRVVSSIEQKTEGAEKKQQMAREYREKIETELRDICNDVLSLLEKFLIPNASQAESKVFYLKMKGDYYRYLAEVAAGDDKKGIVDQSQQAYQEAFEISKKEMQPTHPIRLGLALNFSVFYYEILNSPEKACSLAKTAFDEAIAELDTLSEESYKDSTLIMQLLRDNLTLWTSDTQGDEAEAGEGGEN
ROMK primary – ROMK potassium channel modulators, primary screen, cell-based, thallium flux, MLSMR library | ATP-sensitive inward rectifier potassium channel 1 (Homo sapiens), P48048 | Tet-inducible ROMK, thallium flux fluorescence; actives lie on both sides | B-score at 10 µM | 130,000 tested, 2% active | AID 1918, 2009;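 active = signal ratio slope over the read window, or its plate-corrected B-score, at least 3 SD from the plate mean, either direction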;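 note: B-score of the F/F0 ratio slope over 7 to 12 s after thallium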
Cl transport mod – KCC2 cotransporter modulators, thallium flux, primary screen, cell-based, HEK293 KCC2, FluoZin-2 fluorescence, MLSMR. B-score of Tl+ flux slope (higher = more flux/activation; lower = inhibition) at 10 µM. KCC2 cells, thallium flux FluoZin-2 fluorescence. Solute carrier family 12 member 5 (Homo sapiens), Q9H2X9. 190,000 tested, 2.2% active;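 active = thallium flux slope and its plate-corrected score both differing from the plate sample mean at a set confidence after two filtering rounds, in either direction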;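 note: slope of fluorescence scaled to starting intensity during 10 to 20 s after thallium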
NCF1 inh – p47phox/p22phox peptide binding inhibitors, primary screen, biochemical, uHTS, NADPH oxidase regulatory subunit; fluorescence polarization, 2 h; inhibition, % at 24.7 µM; 220,000 tested, 0.53% active; AID 1274, 2008;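 active = inhibition above about 30%, limit read from the data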
Target sequence (P14598 whole entry, looked up): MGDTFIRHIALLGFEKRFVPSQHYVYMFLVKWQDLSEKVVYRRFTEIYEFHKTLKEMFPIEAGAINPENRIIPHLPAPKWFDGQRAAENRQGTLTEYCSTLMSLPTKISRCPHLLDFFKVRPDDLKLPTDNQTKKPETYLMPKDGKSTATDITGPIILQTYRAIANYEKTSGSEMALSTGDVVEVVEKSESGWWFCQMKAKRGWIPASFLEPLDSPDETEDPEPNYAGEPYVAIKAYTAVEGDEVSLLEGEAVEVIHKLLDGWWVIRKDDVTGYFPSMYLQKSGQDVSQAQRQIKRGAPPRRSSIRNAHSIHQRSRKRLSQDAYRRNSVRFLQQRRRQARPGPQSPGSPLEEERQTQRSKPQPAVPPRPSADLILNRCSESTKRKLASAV
RBBP9 inhibitor – human RBBP9 inhibitors, primary screen, biochemical, fluorescence polarization, FP-Rh probe, HTS; Serine hydrolase RBBP9 (Homo sapiens), O75884; recombinant RBBP9; inhibition, % at 7.94 µM; 220,000 tested, 0.2% active;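 active = inhibition above the campaign mean of all tested compounds plus 3 SD, cut at about 14% in these data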
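system = RBBP9 protein | input = RBBP9 at 2.5 µM in dispensed solution, before mixing | measured by = fluorescence polarization (mP), excitation 525 nm, emission 598 nm | incubation = enzyme-compound preincubation 30 min, then probe labeling 45 min, 25 °C | buffer or medium = Tris-NaCl-Pluronic buffer, pH 8.0 | compound = single dose 7.94 µM | also added = FP-Rh probe, 375 nM dispensing solution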
WT yeast gro inh – growth inhibition of WT strain, primary screen, mitochondrial fusion inhibitor project, WT and mutant strains, chemical genetic | inhibition, % at 10 µM | mitochondrial fusion phenotypic screen | 190,000 tested, 2.1% active; in the data active = inhibition above about 58%; tested in S. cerevisiae
Numbers stand for hits; - = inactive; . = not tested or not shown; [ ] = another dose, or the depositor's remark. An excerpt weighted towards active compounds, which were near 5.8% of everything screened.

SMILES	14-3-3 Bad inh	ROMK primary	Cl transport mod	NCF1 inh	RBBP9 inhibitor	WT yeast gro inh
Cc1ccc(C(=O)Nc2ccc(S(=O)(=O)NCc3ccco3)cc2)cc1	-	-	-	-	-	66
CCCOc1ccc(C2C(C(=O)c3ccco3)=C(O)C(=O)N2CCN2CCOCC2)cc1OC (stereo unspecified)	-	-	.	-	-	58
S=c1[nH]nc(C2CC2c2ccc(Cl)cc2)n1-c1ccc(Cl)cc1 (stereo unspecified)	-	.	-	-	-	76
CCOP(=O)(OCC)C(Nc1ccccc1)c1cccnc1 (stereo unspecified)	-	-	-	-	-	.
Cc1ccc(N2C(=O)c3n[nH]c(C)c3C2c2ccccn2)cc1 (stereo unspecified)	-	-	.	73	-	-
Nc1c(C(=O)c2ccc(Cl)cc2)sc2nsc(SCCN3CCOCC3)c12	-	.	-	-	-	.
S=c1[nH]nc(COc2cccc3ccccc23)n1Cc1ccccc1	-	.	-	-	-	.
COc1cc(OCC(N)=O)cc(OC)c1OC	-	-	-	-	-	-
COc1ccccc1NC(=S)NCCSc1ccc(C)cc1	-	.	-	-	-	71
CCCCN(C(=O)Cc1cccs1)c1nnc(-c2cccnc2)s1	71	-	-	-	-	-
COc1ccc(C2=CSC3=NNC4(CCCCC4)NN23)cc1	-	-	-	-	-	-
CN1CCN(C(=O)c2ccc3c(c2)S(=O)(=O)c2ccccc2C3=O)CC1	-	-	-	-	-	-
COc1ccc2cc(/C=C3\SC(=S)NC3=O)c(N3CCOCC3)nc2c1	-	.	-	-	-	72
O=C(NC(=S)Nc1ccc(O)cc1)c1ccccc1Cl	-	-	-	-	-	-
O=C(NNC(=S)NC(=O)c1ccccc1[N+](=O)[O-])c1ccccc1Cl	-	.	-	-	-	-
CCOC(=O)c1c(C)[nH]c(C)c1C(=O)CSc1nnc(-c2ccncc2)n1C	-	.	-	-	-	65
Cc1nn(-c2ccccc2)c(C)c1NC(=O)c1ccc(S(=O)(=O)N2CCCC2)cc1	-	.	-	-	-	74
Cc1ccccc1CNC(=O)c1cc(COc2ccc(F)cc2F)on1	-	-	-	-	-	-
COCc1cc(C)nc(OCC(=O)N/N=C/c2ccco2)c1C#N	-	-	-	-	-	-
Cc1cc2nc(-c3ccc(SCC(=O)NC(C)C)nc3)[nH]c2cc1C	-	-	-	-	-	-
CN1CCc2c(sc(NC(=O)c3cc4cc([N+](=O)[O-])ccc4s3)c2C(N)=O)C1	72	-	-	77	-	-
Cc1cccc(NC(=O)c2cc3cc([N+](=O)[O-])ccc3s2)n1	89	-	-	-	-	-
C#Cc1ccc([C@@H]2C=C(C(=O)N3CCN(Cc4ccccc4)CC3)O[C@H](OCC)[C@H]2CCCO)cc1	-	.	-3.8	.	-	-
COc1ccc(-c2[nH]c(-c3ccc(Cl)cc3)nc2SCC(=O)Nc2nccs2)cc1	-	-	-	-	-	-
OC(CSc1c(Cl)cccc1Cl)CN1CCN(c2ccccc2F)CC1 (stereo unspecified)	-	.	-	-	-	66
SMILES	14-3-3 Bad inh	ROMK primary	Cl transport mod	NCF1 inh	RBBP9 inhibitor	WT yeast gro inh
COc1ccccc1C1CC(c2ccco2)=NN1S(C)(=O)=O (stereo unspecified)	-	-	-	-	-	-
CC(C)NC(=S)N/N=C/c1cc(Br)ccc1O	-	-	5.9	-	-	-
O=C(c1ccccc1)c1ccccc1C(=O)c1ccccc1	-	.	-	-	-	.
CN1CCN(C(=O)c2cc(COc3ccc(F)cc3Cl)on2)CC1c1ccccc1 (stereo unspecified)	-	-	.	-	-	-
CCC(C)(C)c1ccc2c(c1)C(=O)c1ccccc1C2=O	-	-	-	-	-	76
NNC(=O)CCN(Cc1ccco1)S(=O)(=O)c1ccc(Cl)cc1	-	-	-	-	-	.
CCC(C)/C(C)=N/NC(=O)c1ccc(COc2ccc(Cl)c(C)c2)cc1 (stereo unspecified)	-	-	-	-	-	72
NC(=S)N/N=C/c1coc2c(ccc3ccccc32)c1=O	89[fluorescence artefact?]	-	-	-	-	-
Cc1c(Cl)cnc(NC(=O)COC(=O)c2ccc3ncsc3c2)c1Cl	70	.	-	-	-	-
COc1ccccc1Nc1ncc(-c2cccs2)s1	-	-	3.1	-	-	-
O=C(NCc1cccnc1)NC1CC(=O)N(c2ccc3c(c2)OCCO3)C1 (stereo unspecified)	-	-	-	-	-	-
CCN(Cc1ccccc1)C(=O)CS(=O)(=O)c1ccccc1	-	.	-	-	-	-
C=CCN(c1ccccc1C(=O)O)S(=O)(=O)/C=C/c1ccccc1	-	-	-	-	-	-
O=C(Nc1nc(-c2cccc([N+](=O)[O-])c2)cs1)C(c1ccccc1)c1ccccc1	-	.	-	-	-	-
Fc1ccc(-n2cc(-c3ccccc3)c3c(N4CCOCC4)ncnc32)cc1	-	-	-	-	-	-
Cc1cccc(N=C2NC(=O)/C(=C/C=C/c3ccco3)S2)c1C	-	.	4.3	-	-	-
c1ccc2c(c1)OCC(c1csc3ncnc(N4CCOCC4)c13)O2 (stereo unspecified)	-	.	-	-	-	-
COc1ccc(NC(=O)c2ccc(NCCN3C(=O)CCC3=O)c([N+](=O)[O-])c2)cc1	-	-	-	-	-	-
CC1(C)CC(=O)C2=C(C1)OC1=C(C(=O)CC(C)(C)C1)C2c1ccc(O)cc1O	-	-8	.	-	-	-
CCCCn1c(-c2ccco2)nc2oc3ccccc3c(=O)c2c1=O	-	.	-	-	-	.
Cc1ccc(CN2CCN(Cc3cn[nH]c3-c3cccc(F)c3)CC2CCO)o1 (stereo unspecified)	-	-	.	-	-	-
Cc1cc(=S)[nH]c2c(C)cccc12	-	-	31	-	-	-
O=[N+]([O-])c1ccc(-c2cn3c(n2)CCC3)cc1	-	.	-	-	-	.
N#Cc1c2c(c(-c3ccccc3Cl)[nH]c1=S)CCCC2	-	-	40	-	-	-
O=C1NC(=S)S/C1=C/c1ccc(N2CCOCC2)o1	-	-3.3	-7.7	-	-	-
O=C(Cn1cc2c(n1)CCCCC2)Nc1ccccc1Br	-	-	-	-	-	.
CCN(CC)c1nc(-c2ccccn2)nc(-c2ccccc2)c1C#N	-	-	-	-	-	80
Cc1nc(COC(=O)c2cc(O)c3ccccc3c2O)cs1	-	-	-	49	-	-
O=[N+]([O-])c1c(Nc2ccccc2)ccc2nonc12	-	.	.	-	-	-
CCOC(=O)C1CCN(c2nc3ccccc3nc2C(C#N)C(=O)NCCc2ccccc2)CC1 (stereo unspecified)	-	-	-	-	-	82

From PubChem BioAssay
